Each structure is given as a SMILES string. The source made the active and inactive calls. No cut-off for these calls is given here.

A short description of data set [1]: Elimination rate constant in mouse lung at 5 mg/kg, ip by LC/MS/MS analysis. The data set is classed as ADME, organism-based.
The nature of data set [2]: Elimination rate constant in mouse brain at 5 mg/kg, ip by LC/MS/MS analysis. The data set is classed as ADME, organism-based.
The subject of data set [3] is Blood. As to the kind of experiment: Drug metabolism in mouse blood assessed as (S)-7-Methoxy-9-oxo-11,12,13,13a-tetrahydro-9H-benzo[e]imidazo[5,1-c]pyrrolo[1,2-a][1,4]di-azepine-1-carboxylic acid formation at 5 mg/kg, ip by LC/MS/MS analysis. The data set is classed as ADME, organism-based. The conditions noted are these: in vivo.
The subject of data set [4] is Blood. Kind of data set: Tmax in mouse blood assessed as (S)-7-Methoxy-N-methyl-9-oxo-11,12,13,13a-tetrahydro-9H-benzo[e]imidazo[5,1-c]pyrrolo[1,2-a][1,4]diazepine-1-carboxamide at 5 mg/kg, ip by LC/MS/MS analysis. The class given is ADME, organism-based. The note with it: in vivo.
Data set [5] deals with Mus musculus. Kind of data set: Antiasthamatic effect in BALB/c mouse model of ovalbumin-induced asthma assessed as inhibition of airway hyperresponsiveness at 40 mg/kg, ip bid for 5 days. The data set is classed as functional, organism-based.
Data set [6] has as its system Blood. As to the kind of experiment: Cmax in mouse blood assessed as (S)-7-Methoxy-N-methyl-9-oxo-11,12,13,13a-tetrahydro-9H-benzo[e]imidazo[5,1-c]pyrrolo[1,2-a][1,4]diazepine-1-carboxamide at 5 mg/kg, ip by LC/MS/MS analysis. The conditions noted are these: in vivo. The arrangement: dose 5 mg/kg, route intraperitoneal. The class given is ADME, organism-based.
The target in data set [7] is GABA A receptor alpha-4/beta-3/gamma-2 (Homo sapiens) (UniProt P18507+P28472+P48169). As to the kind of experiment: Activity at GABAA alpha4beta3gamma2 receptor (unknown origin) expressed in HEK293T cells assessed as potentiation of GABA-mediated increase in channel current under holding potential at -80 mV at 1 uM by patch clamp assay. The data set is classed as cell-based.

For data set [8], the system named is Mus musculus. Kind of data set: Antiasthamatic effect in BALB/c mouse model of ovalbumin-induced asthma assessed as inhibition of airway hyperresponsiveness at 40 mg/kg, ip administered 40 mins as single dose prior to measurement. The class given is functional, organism-based.
Data set [9] is described as follows: Cytotoxicity in HEK293 cells after 48 hrs by Cell-titer Glo reagent based assay. The note with it: human, read-out: LD50. In short, it runs like this: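 Cells (HEK293, HepG2 or BEAS2B) exposed to compounds at a range of concentrations for 48 h; viability read by Cell-Titer Glo luminescence. Normalized to DMSO (negative) and 3-dibutylamino-1-(4-hexyl-phenyl)-propan-1-one at 150 μM final in DMSO (positive).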

The nature of data set [10]: Tmax in mouse lung at 5 mg/kg, ip by LC/MS/MS analysis. The data set is classed as ADME, organism-based.
Data set [11] concerns Liver. Kind of data set: Metabolic stability in mouse liver microsomes assessed as compound remaining at 10 uM after 1 hr by LC-MS/MS analysis. The class given is ADME, microsome. In short, it runs like this:
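Compound stability was measured in human or mouse liver microsomes as percent remaining after 1 h. Data came from two independent experiments, each run in triplicate.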

Data set [12] can be described thus: AUC (0 to t) in mouse blood at 5 mg/kg, ip by LC/MS/MS analysis. The data set is classed as ADME, organism-based.
For data set [13], the system named is Mus musculus. As to the kind of experiment: Neurotoxicity in Swiss Webster mouse assessed as induction of senorimotor impairment at 40 mg/kg, ip administered 10 mins prior to testing and measured for 3 mins at 10 to 60 mins after drug administration by rotarod method. The data set is classed as toxicity, organism-based. The note with it: in vivo. In short, it runs like this: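 Swiss Webster mice, pre-trained at 15 rpm until they held on for 3 min at three consecutive sessions, were given a single i.p. dose of 40 mg/kg in 10% DMSO/40% propylene glycol/50% PBS. Rotarod at 15 rpm for 3 min at 10, 30 and 60 min after dosing. Falls before 3 min scored as fail, with time of fall recorded. N = 10, mean ± SEM. Vehicle and diazepam 5 mg/kg i.p. controls. Mice rested 2–3 days between doses.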
For orientation: Falling from the rotarod earlier than controls is read as motor impairment.

Take `COc1ccc2c(c1)C(=O)N1CCC[C@H]1c1c(C(=O)N(C)C)ncn1-2`: the k el in [1] was 0.000983 s⁻¹; in [2], 0.00112 s⁻¹. Moreover, the Drug metabolism entry in data set [3] is given as “Metabolite_Notdetected”. In addition, the Tmax – broadly, the time at which the peak concentration occurs – is 40 min in data set [4] and 3 min in data set [10]. The outcome in data set [5] was Active. Besides, in data set [6], the Cmax – broadly, the peak of the concentration-time curve – amounted to 1176 ng/g. The Activity in data set [7] is 319 to 545%; in data set [13], “Non-Toxic”. In data set [8], the outcome was inactive. Moreover, the CC50 at 48 h in data set [9] was greater than 400 µM. Further, the Stability in data set [11] amounted to 82.5%. Further, the AUC(0-t) (in general, the area under the concentration-time curve up to a stated or last time point) in data set [12] is 103 ng·h/mL.

Values taken from ChEMBL document CHEMBL3992505, “Optimization of substituted imidazobenzodiazepines as novel asthma treatments” (Eur J Med Chem, 2017).
